Data from ChEMBL document CHEMBL2046296, “Synthesis and antidepressant activity of arylalkanol-piperidine derivatives as triple reuptake inhibitors” (Eur J Med Chem, 2012).
pIC50: −log10 of the molar value.

Experiments:
[1] = target: Sodium-dependent dopamine transporter (Homo sapiens, UniProt Q01959); experiment: Inhibition of [3H]dopamine uptake at human DAT expressed in HEK293 cells at 10 uM after 10 mins by scintillation counting
[2] = target: T1, Sodium-dependent serotonin transporter (Homo sapiens, UniProt P31645); experiment: Inhibition of [3H]serotonin uptake at human SERT expressed in HEK293 cells at 10 uM after 10 min by scintillation counting
Target sequence in this assay (P31645 whole entry, looked up): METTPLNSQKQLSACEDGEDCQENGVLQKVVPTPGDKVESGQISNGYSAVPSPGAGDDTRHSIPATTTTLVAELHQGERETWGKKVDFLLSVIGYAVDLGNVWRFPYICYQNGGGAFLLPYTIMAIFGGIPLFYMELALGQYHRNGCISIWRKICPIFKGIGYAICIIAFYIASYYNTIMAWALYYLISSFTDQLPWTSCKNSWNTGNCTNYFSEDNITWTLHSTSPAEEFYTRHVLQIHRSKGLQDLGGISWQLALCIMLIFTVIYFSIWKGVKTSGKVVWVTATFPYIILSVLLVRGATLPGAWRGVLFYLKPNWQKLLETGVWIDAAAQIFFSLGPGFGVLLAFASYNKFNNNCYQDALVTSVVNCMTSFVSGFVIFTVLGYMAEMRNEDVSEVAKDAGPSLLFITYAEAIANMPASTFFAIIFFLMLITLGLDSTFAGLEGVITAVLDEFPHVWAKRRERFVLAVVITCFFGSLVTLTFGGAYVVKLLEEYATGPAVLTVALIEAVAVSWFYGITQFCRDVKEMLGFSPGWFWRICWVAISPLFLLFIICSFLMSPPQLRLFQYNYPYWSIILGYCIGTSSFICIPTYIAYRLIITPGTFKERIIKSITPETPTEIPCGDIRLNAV

[3] = target: T2, Sodium-dependent noradrenaline transporter (Homo sapiens, UniProt P23975); experiment: Inhibition of [3H]noradrenaline uptake at human NET expressed in HEK293 cells at 10 uM after 10 mins by scintillation counting
T2 sequence (P23975 whole entry): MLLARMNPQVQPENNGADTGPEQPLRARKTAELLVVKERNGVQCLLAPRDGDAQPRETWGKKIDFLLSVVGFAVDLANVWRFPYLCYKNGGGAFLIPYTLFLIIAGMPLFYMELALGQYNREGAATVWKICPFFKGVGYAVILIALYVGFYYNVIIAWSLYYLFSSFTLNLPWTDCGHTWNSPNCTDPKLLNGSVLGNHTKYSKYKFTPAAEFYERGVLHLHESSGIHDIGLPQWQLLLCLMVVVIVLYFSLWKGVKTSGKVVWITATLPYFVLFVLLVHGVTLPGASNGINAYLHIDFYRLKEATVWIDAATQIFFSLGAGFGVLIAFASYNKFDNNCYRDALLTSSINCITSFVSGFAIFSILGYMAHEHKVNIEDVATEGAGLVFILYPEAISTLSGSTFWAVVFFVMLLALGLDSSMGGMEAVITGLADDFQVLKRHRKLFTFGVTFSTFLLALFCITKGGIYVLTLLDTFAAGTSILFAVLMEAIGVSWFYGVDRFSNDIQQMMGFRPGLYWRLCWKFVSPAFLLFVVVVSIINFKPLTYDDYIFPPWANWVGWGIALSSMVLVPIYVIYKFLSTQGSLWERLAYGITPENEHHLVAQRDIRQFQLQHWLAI

[4] = target: T1, Sodium-dependent serotonin transporter; experiment: Inhibition of [3H]serotonin uptake at human SERT expressed in HEK293 cells after 10 min by scintillation counting
Target sequence in this assay (P31645 whole entry): as the sequence (P31645 whole entry, looked up) above

[5] = target: T2, Sodium-dependent noradrenaline transporter; experiment: Inhibition of [3H]noradrenaline uptake at human NET expressed in HEK293 cells after 10 mins by scintillation counting
Mus musculus [6] = experiment: Antidepressant activity in mouse assessed as decrease in immobility at 50 mg/kg, po administered 30 mins prior to testing by tail suspension test relative to vehicle control; assay type: functional; design: scale not given: the % may be the effect or the level left
How it was run: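 Oral doses of 10–50 mg/kg (three doses) were given once, 30 min before testing. Mice were hung by adhesive tape 1 cm from the tail tip, 75 cm above the tabletop. Immobility was recorded for 5 min, scored blind, 10–12 mice per group, against vehicle controls. One-way ANOVA with Scheffe post hoc test; p<0.05 significant.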

Mus musculus [7] = experiment: Toxicity in mouse assessed as increase in locomotor activity at 50 mg/kg, po up to 5 mins relative to vehicle treated control; assay type: organism-based; design: dose 50 mg/kg, route oral; details: in vivo
How it was run: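 Mice were dosed orally at 50 mg/kg and 30 min later placed singly in new 35×35×35 cm plastic cages under dim light with sound attenuation. Activity was logged by a monitoring apparatus at intervals up to 30 min, and the 5 min point was analysed. Mean ± SEM; one-way ANOVA, Scheffe post hoc, versus control.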

Sodium-dependent dopamine transporter, sequence (Q01959 whole entry): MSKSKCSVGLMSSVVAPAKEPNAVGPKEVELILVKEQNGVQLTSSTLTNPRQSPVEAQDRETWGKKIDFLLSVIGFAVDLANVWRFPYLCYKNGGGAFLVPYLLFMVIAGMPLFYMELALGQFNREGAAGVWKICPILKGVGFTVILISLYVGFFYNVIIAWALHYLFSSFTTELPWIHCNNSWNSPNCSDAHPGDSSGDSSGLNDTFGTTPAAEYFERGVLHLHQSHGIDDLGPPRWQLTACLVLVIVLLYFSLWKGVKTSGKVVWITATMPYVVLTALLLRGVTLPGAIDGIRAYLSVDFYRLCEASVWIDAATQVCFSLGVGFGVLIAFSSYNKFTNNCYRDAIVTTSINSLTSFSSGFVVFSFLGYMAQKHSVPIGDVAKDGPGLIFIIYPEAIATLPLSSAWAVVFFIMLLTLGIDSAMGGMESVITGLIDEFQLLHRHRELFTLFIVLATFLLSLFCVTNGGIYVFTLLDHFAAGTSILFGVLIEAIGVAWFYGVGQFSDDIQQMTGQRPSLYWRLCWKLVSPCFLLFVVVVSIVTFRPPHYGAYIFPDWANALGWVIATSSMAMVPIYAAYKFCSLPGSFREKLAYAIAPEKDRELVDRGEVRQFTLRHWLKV

inhibition [1]	inhibition [2]	inhibition [3]	pIC50 [4]	pIC50 [5]	SMILES	Activity (Mus musculus [6])	Activity (Mus musculus [7])
61%	56%	50%			OC(CCN1CC=C(Cc2ccccc2)CC1)c1ccc(Cl)cc1 (racemic)		
70%	59%	62%			COc1ccc([C@H](O)[C@@H](C)N2CC=C(Cc3ccccc3)CC2)cc1 (racemic)		
56%	38%	36%			C[C@H]([C@@H](O)c1ccc(Cl)c(Cl)c1)N1CC=C(Cc2ccccc2)CC1 (racemic)		
51%	80%	63%			COc1ccc2cc([C@H](O)[C@@H](C)N3CCC(O)(Cc4ccccc4)CC3)ccc2c1Cl (racemic)		
22%		55%	6.45		COc1ccc2cc([C@H](O)[C@H](C)N3CCC(O)(Cc4ccccc4)CC3)ccc2c1Cl (racemic)		
52%	78%	82%			OC(CCN1CC=C(Cc2ccccc2)CC1)c1cccs1 (racemic)		
35%	61%	83%			C[C@H]([C@@H](O)c1cccc(F)c1)N1CC=C(Cc2ccccc2)CC1 (racemic)		
57%		62%	6.11		COc1ccc(C(O)CCN2CC=C(Cc3ccccc3)CC2)cc1 (racemic)		
75%	55%	78%			C[C@H]([C@@H](O)c1csc2ccccc12)N1CC=C(Cc2ccccc2)CC1 (racemic)		
64%			6.44	6.27	C[C@@H]([C@@H](O)c1ccc(Cl)c(Cl)c1)N1CC=C(Cc2ccccc2)CC1 (racemic)		
					COc1ccc(C(CN(C)C)C2(O)CCCCC2)cc1 (configuration not stated) [VENLAFAXINE]	63%	Non-toxic
55%	65%	74%			O=[N+]([O-])c1ccc(C(O)CCN2CC=C(Cc3ccccc3)CC2)cc1 (racemic)		
61%	74%	63%			COc1ccc(C(O)CCN2CC=C(Cc3ccccc3)CC2)cc1OC (racemic)		
68%	80%	55%			COc1ccc([C@H](O)[C@H](C)N2CC=C(Cc3ccccc3)CC2)cc1 (racemic)		
64%	27%	61%			OC(CCN1CCC(O)(Cc2ccccc2)CC1)c1csc2ccccc12 (racemic)		
30%	62%	83%			Cc1ccc(C(O)CCN2CC=C(Cc3ccccc3)CC2)cc1 (racemic)		
70%	63%	57%			C[C@@H]([C@@H](O)c1cccc(F)c1)N1CC=C(Cc2ccccc2)CC1 (racemic)		
66%	66%	78%			OC(CCN1CC=C(Cc2ccccc2)CC1)c1ccc(F)cc1F (racemic)		
49%	74%	88%			OC(CCN1CC=C(Cc2ccccc2)CC1)c1ccc2c(c1)CCO2 (racemic)		
77%	33%	34%			C[C@@H]([C@@H](O)c1csc2ccccc12)N1CC=C(Cc2ccccc2)CC1 (racemic)		
73%			6.37	6.10	COc1ccc2cc(C(O)CCN3CCC(O)(Cc4ccccc4)CC3)ccc2c1Cl (racemic)		
